Laboratory results from ChEMBL document CHEMBL4152262, “Design, synthesis and evaluation of novel multi-target-directed ligands for treatment of Alzheimer's disease based on coumarin and lipoic acid scaffolds” (Eur J Med Chem, 2018).

Key:
PC-12 [1] = assay: Neuroprotection against H2O2-induced cell death in rat PC12 cells assessed as cell viability at 5 uM preincubated for 3 hrs followed by H2O2 stimulation measured after 2 hrs by MTT assay (reference value: 25.2 to 41.8%); assay type: functional; conditions: read-out: Activity
PC-12 [2] = assay: Neuroprotection against H2O2-induced cell death in rat PC12 cells assessed as cell viability at 0.1 uM preincubated for 3 hrs followed by H2O2 stimulation measured after 2 hrs by MTT assay (reference value: 25.2 to 41.8%); assay type: functional; conditions: read-out: Activity
PC-12 [3] = assay: Neuroprotection against H2O2-induced cell death in rat PC12 cells assessed as cell viability at 10 uM preincubated for 3 hrs followed by H2O2 stimulation measured after 2 hrs by MTT assay (reference value: 25.2 to 41.8%); assay type: functional; conditions: read-out: Activity
[4] = Inhibition of soybean 15-LOX assessed as reduction in conversion of linoleic acid to 13-hydroperoxylinoleic acid by spectrophotometric method; set-up: species or system Glycine max
Outline: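 Soybean lipoxygenase type 1-B (final 167 U/mL) with compound (DMSO stock diluted in 0.1 M phosphate buffer pH 8) and linoleic acid (134 mM in ethanol) at room temperature. Formation of 13-hydroperoxylinoleic acid followed spectrophotometrically at 234 nm.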

Cholinesterase = Cholinesterase (Equus caballus, UniProt P81908); assay: Inhibition of equine serum BuChE using butyrylthiocholine iodide as substrate pretreated for 5 mins followed by substrate addition by Ellman's method
Chain of Cholinesterase (P81908 whole entry): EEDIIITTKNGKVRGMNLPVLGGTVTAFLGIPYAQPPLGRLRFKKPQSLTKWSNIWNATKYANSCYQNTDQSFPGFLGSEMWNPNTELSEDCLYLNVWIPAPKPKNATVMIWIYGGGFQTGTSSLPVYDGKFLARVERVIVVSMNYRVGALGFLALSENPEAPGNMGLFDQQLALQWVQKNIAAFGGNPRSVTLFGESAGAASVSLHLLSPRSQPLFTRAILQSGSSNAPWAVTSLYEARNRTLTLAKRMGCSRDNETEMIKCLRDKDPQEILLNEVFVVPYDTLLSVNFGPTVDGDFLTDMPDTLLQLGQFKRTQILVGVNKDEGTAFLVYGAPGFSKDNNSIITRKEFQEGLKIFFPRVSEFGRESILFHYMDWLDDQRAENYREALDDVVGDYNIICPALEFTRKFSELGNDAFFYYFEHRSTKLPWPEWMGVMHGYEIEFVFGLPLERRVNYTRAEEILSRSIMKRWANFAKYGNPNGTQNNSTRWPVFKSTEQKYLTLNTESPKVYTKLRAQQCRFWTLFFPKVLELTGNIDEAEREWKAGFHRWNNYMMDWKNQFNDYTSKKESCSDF
Outline: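 Ellman assay with horse serum BuChE (5 IU/mL) in 0.1 M phosphate buffer pH 8.0 with DTNB. Compound was preincubated with enzyme 5 min, then butyrylthiocholine iodide was added. Absorbance read at 412 nm. IC50 from a log concentration vs % inhibition curve; triplicate runs.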

Acetylcholinesterase = Acetylcholinesterase (Electrophorus electricus, UniProt O42275); assay: Inhibition of electric eel AChE using acetylthiocholine iodide as substrate pretreated for 5 mins followed by substrate addition by Ellman's method
Chain of Acetylcholinesterase (O42275 whole entry): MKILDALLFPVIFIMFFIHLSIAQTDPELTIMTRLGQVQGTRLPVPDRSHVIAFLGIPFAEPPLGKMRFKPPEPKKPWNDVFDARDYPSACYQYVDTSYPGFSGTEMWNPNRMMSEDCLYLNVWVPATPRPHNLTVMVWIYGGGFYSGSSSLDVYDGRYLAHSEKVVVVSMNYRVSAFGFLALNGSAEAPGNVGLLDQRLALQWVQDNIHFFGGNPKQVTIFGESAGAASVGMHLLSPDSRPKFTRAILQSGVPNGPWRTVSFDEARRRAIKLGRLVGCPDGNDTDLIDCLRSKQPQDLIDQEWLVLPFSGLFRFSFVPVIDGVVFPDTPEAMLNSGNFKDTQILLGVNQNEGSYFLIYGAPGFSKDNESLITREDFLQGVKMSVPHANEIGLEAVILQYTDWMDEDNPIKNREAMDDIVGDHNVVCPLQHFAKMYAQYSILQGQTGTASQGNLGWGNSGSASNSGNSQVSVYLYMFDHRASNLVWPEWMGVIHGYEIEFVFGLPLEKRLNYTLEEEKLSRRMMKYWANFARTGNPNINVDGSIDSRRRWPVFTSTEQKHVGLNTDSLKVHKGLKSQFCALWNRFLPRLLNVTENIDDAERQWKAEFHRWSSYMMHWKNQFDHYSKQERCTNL

PC-12 [5] = assay: Neuroprotection against H2O2-induced cell death in rat PC12 cells assessed as cell viability at 50 uM preincubated for 3 hrs followed by H2O2 stimulation measured after 2 hrs by MTT assay (reference value: 25.2 to 41.8%); assay type: functional; conditions: read-out: Activity
PC-12 [6] = assay: Neuroprotection against H2O2-induced cell death in rat PC12 cells assessed as cell viability at 20 uM preincubated for 3 hrs followed by H2O2 stimulation measured after 2 hrs by MTT assay (reference value: 25.2 to 41.8%); assay type: functional; conditions: read-out: Activity
PC-12 [7] = assay: Neuroprotection against H2O2-induced cell death in rat PC12 cells assessed as increase in cell viability preincubated for 3 hrs followed by H2O2 stimulation measured after 2 hrs by MTT assay; assay type: functional, cell-based
PC-12 [8] = assay: Neuroprotection against H2O2-induced cell death in rat PC12 cells assessed as cell viability at 1 uM preincubated for 3 hrs followed by H2O2 stimulation measured after 2 hrs by MTT assay (reference value: 25.2 to 41.8%); assay type: functional; conditions: read-out: Activity

| SMILES | viability at 5 µM (PC-12 [1]) [%] | viability at 0.1 µM (PC-12 [2]) [%] | viability at 10 µM (PC-12 [3]) [%] | IC50 [4] [µM] | IC50 (Cholinesterase) [µM] | IC50 (Acetylcholinesterase) [µM] | viability at 50 µM (PC-12 [5]) [%] | viability at 20 µM (PC-12 [6]) [%] | Activity (PC-12 [7]) | viability at 1 µM (PC-12 [8]) [%] |
| --- | --- | --- | --- | --- | --- | --- | --- | --- | --- | --- |
| O=C(CCCCC1CCSS1)NCc1cn(CCCOc2ccc3cc(-c4ccc(Cl)cc4)c(=O)oc3c2)nn1 (configuration not stated) | 60.6 | 40.9 | 67.8 | > 100 | > 100 | > 100 | 79.4 | 75.6 | Dose-dependent effect | 49.3 |
| O=C(CCCCC1CCSS1)NCc1cn(CCCOc2ccc3ccc(=O)oc3c2)nn1 (configuration not stated) | 39.2 | 37.8 | 40 | > 100 | > 100 | 66.7 | 43.5 | 42.2 | Dose-dependent effect | 37.2 |
| O=C(CCCCC1CCSS1)NCc1cn(CCCCCOc2ccc3ccc(=O)oc3c2)nn1 (configuration not stated) | 64.5 | 46.3 | 71.3 | > 100 | > 100 | 70.6 | 84.9 | 78.5 | Dose-dependent effect | 57.2 |
| O=C(CCCCC1CCSS1)NCc1cn(CCCCCOc2ccc3cc(-c4ccccc4)c(=O)oc3c2)nn1 (configuration not stated) | 28 | 35.5 | 26.3 | > 100 | > 100 | > 100 | 17.7 | 20.7 |  | 30.7 |
| COc1ccc(-c2cc3ccc(OCCCCCn4cc(CNC(=O)CCCCC5CCSS5)nn4)cc3oc2=O)cc1OC (configuration not stated) | 46.9 | 38.5 | 50.5 | > 100 | > 100 | > 100 | 55 | 51.9 | Dose-dependent effect | 42.2 |
| O=C(CCCCC1CCSS1)NCc1cn(CCCCOc2ccc3cc(-c4ccc(Cl)c(Cl)c4)c(=O)oc3c2)nn1 (configuration not stated) | 53.2 | 39.6 | 58.9 | > 100 | 10.3 | > 100 | 69.5 | 62.9 | Dose-dependent effect | 49.3 |
| O=C(CCCCC1CCSS1)NCc1cn(CCCOc2ccc3cc(-c4ccccc4)c(=O)oc3c2)nn1 (configuration not stated) | 29.8 | 33.9 | 29.1 | > 100 | > 100 | > 100 | 23.1 | 27.2 |  | 31.9 |
| O=c1c(O)c(-c2ccc(O)c(O)c2)oc2cc(O)cc(O)c12 [QUERCETIN] | 47.3 | 36.2 | 53.7 |  |  |  | 58.8 | 56.9 |  | 40.7 |
| CCOC(=O)c1cc2ccc(OCCCn3cc(CNC(=O)CCCCC4CCSS4)nn3)cc2oc1=O (configuration not stated) | 32.4 | 28 | 36.1 | > 100 | > 100 | 55 | 49.2 | 42.1 | Dose-dependent effect | 28.3 |
| COc1ccc(-c2cc3ccc(OCCCCn4cc(CNC(=O)CCCCC5CCSS5)nn4)cc3oc2=O)cc1 (configuration not stated) | 44.9 | 32.1 | 48.6 | > 100 | > 100 | > 100 | 55.3 | 52.3 | Dose-dependent effect | 36.8 |
| O=C(CCCCC1CCSS1)NCc1cn(CCCCOc2ccc3cc(-c4ccc(Br)cc4)c(=O)oc3c2)nn1 (configuration not stated) | 40.5 | 34.2 | 42.6 | > 100 | > 100 | > 100 | 47.6 | 45 | Dose-dependent effect | 37.4 |
| CC(=O)c1cc2ccc(OCCCCCn3cc(CNC(=O)CCCCC4CCSS4)nn3)cc2oc1=O (configuration not stated) | 22.2 | 28.9 | 20.8 | > 100 | > 100 | > 100 | 18.2 | 20.7 |  | 27.4 |
| O=C(CCCCC1CCSS1)NCc1cn(CCCCCOc2ccc3cc(-c4ccc(Br)cc4)c(=O)oc3c2)nn1 (configuration not stated) | 45.7 | 41.8 | 48.4 | > 100 | > 100 | > 100 | 53.6 | 52.3 | Dose-dependent effect | 43.7 |
| O=C(CCCCC1CCSS1)NCc1cn(CCCCOc2ccc3cc(-c4ccccc4)c(=O)oc3c2)nn1 (configuration not stated) | 32.8 | 38.6 | 30.5 | > 100 | > 100 | > 100 | 20.5 | 26 |  | 34.8 |
